Apaf1 inhib = inhibitors of human Apaf-1 apoptosome, primary screen, biochemical, DEVD-Rh110 fluorescence, uHTS. 0.71% of 330,000 active. reconstituted apoptosome caspase-3 activity. AID 489030, 2010. inhibition, % at 20 µM; active = inhibition of at least 40% at 20 µM;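 note: plate controls were DMSO wells for no effect and DEVD-CHO caspase inhibitor wells for full effect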
Target sequence (O14727 whole entry, looked up): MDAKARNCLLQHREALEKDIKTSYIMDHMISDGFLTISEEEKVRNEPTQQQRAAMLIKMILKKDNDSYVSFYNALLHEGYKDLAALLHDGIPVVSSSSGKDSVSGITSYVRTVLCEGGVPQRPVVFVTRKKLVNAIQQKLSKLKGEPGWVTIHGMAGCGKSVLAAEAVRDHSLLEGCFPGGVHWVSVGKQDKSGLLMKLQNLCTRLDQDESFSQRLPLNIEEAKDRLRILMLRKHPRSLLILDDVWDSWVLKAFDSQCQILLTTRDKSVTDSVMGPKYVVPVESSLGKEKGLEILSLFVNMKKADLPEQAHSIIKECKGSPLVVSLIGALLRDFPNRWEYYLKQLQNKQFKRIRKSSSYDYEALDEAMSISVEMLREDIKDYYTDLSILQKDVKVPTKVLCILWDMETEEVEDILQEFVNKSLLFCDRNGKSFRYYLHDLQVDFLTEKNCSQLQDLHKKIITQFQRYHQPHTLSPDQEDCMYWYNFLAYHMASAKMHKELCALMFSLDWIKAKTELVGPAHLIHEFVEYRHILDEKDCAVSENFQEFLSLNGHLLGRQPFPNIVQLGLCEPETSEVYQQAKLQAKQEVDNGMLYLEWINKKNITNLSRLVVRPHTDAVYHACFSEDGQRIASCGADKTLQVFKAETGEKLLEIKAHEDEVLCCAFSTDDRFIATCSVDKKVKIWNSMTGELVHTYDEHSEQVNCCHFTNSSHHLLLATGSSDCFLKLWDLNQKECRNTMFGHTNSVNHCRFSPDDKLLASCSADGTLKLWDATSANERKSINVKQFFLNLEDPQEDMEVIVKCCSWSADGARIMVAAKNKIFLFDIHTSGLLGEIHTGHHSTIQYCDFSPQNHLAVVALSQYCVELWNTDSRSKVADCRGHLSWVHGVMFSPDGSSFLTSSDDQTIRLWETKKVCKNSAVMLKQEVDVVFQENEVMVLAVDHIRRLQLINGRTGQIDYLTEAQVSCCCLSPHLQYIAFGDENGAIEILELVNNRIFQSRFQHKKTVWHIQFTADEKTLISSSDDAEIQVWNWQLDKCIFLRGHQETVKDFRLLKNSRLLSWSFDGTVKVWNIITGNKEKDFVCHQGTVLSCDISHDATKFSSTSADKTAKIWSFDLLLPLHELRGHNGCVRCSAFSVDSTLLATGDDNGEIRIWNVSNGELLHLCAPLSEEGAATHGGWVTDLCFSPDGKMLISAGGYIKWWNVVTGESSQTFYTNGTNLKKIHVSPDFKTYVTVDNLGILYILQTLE
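System: reconstituted apoptosome with Apaf-1, cytochrome c, caspase-9, procaspase-3, dATP; Signal: Rh110 fluorescence intensity; Schedule: 30 min compound preincubation, 50 min activation, room temperature; Reagent: cytochrome c trigger plus (Z-DEVD)2-Rh110 caspase-3 substrate.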
CHOP UPR activ = activators of apoptotic CHOP UPR arm, primary screen, cell-based, CHO-CHOP luciferase reporter, luminescence, uHTS; UPR activation; percent of tunicamycin response over DMSO baseline; activation, % at 10 µM; 0.34% of 330,000 active;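 active = at 10 µM dose, activation of 40% or more, normalized to positive control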;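 note: 100% = tunicamycin at 10 µg/mL and 0% = DMSO alone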
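measured by = luciferase luminescence | assay system = CHO-CHOP cells, stable luciferase reporter of PERK-eIF2a-CHOP signalling | amount = 500 reporter cells seeded per well | timing = 6 h compound exposure at 37 °C after overnight seeding | controls = positive tunicamycin 10 µg/mL, negative DMSO alone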
Mdm2-MdmX inh = inhibitors of human Mdm2-MdmX association, primary screen, cell-based, luminescence, split luciferase, SaOS-2, uHTS. inhibition, % at 8 µM. SaOS-2 split-luciferase Mdm2/MdmX complementation. Protein Mdm4 (Homo sapiens) + E3 ubiquitin-protein ligase Mdm2 (Homo sapiens), …. 3% of 330,000 active;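 active = inhibition of at least 50% at 8 µM in the primary screen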
UBC13 polyUb = UBC13 polyubiquitin chain formation inhibitors, primary screen, biochemical, TR-FRET, uHTS. Ubiquitin-conjugating enzyme E2 N (Homo sapiens), P61088. inhibition, % at 20 µM. 0.47% of 330,000 active. AID 485273, 2010; in the data active = inhibition above about 45%, passing the limit was not always enough
UPR XBP1 act = activators of adaptive XBP1 UPR arm, primary screen, cell-based, CHO-XBP1 luciferase reporter, luminescence, uHTS; IRE1-XBP1 UPR activation; percent of tunicamycin response, DMSO as zero; activation, % at 20 µM; 0.33% of 330,000 active; AID 463104, 2010;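 active = versus positive control, 20 µM dose yields 30% or more activation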;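 note: 100% = tunicamycin at 10 µg/mL and 0% = DMSO only wells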
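Material: CHO-XBP1 cells stably carrying IRE1-XBP1-driven luciferase reporter | Medium: F12 with 10% serum | Compound dosing: 20 µM single concentration, DMSO 1% | Incubation: Overnight seeding at 37 °C, 6 h compound treatment at 37 °C | Detection: Steady-Glo luminescence read | Read-out basis: % activation of reporter signal versus tunicamycin and DMSO controls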
Mdm2 MdmX conf = Mdm2-MdmX complex disruptors, retested hits, confirmation, luminescence, single concentration. inhibition, % at 8 µM. AID 489028, 2010. 55% of 10,000 active. shares compounds with Mdm2-MdmX inh. Mdm2-MdmX binding, luminescent assay; in the data active = inhibition above about 40%
FLuc counter = full-length luciferase signal inhibition, confirmation, counter-screen for Mdm2/MdmX interaction inhibitor project, cell-based, single concentration, SaOS-2 | shares compounds with Mdm2-MdmX inh | SaOS-2 full-length luciferase counterscreen, luminescence | inhibition, % at 8 µM | 77% of 6,200 active | AID 504607, 2011;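 active = mean inhibition at 8 µM reaching about 37%, which flags the compound as non-specific, limit read from the data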;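 note: p53-null SaOS-2 cells with luciferase driven by a doxycycline-inducible promoter; compound on cells about two nights before reading with doxycycline added after day one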
* = called active by the depositor. Shown are actives, neighbours in structure and some others; about 4.1% of the full set was active somewhere.

For Cc1c(C#N)c(O)n(CCO)c(=O)c1N=Nc1ccc2c(c1)COC2=O the results were Apaf1 inhib -15, CHOP UPR activ 31, Mdm2-MdmX inh 91*, UBC13 polyUb -98, UPR XBP1 act -2 and Mdm2 MdmX conf 19.
For CCOC(=O)Cn1ncn(-c2ccc(OC(F)(F)F)cc2)c1=O the results were Apaf1 inhib 6, CHOP UPR activ 1, Mdm2-MdmX inh 6, UBC13 polyUb -6 and UPR XBP1 act 1.
OC1CCN(c2cc(-c3ccccc3)nc3cc(-c4ccc(F)cc4)nn23)CC1 was read as Apaf1 inhib -1, CHOP UPR activ 3, Mdm2-MdmX inh 17, UBC13 polyUb 26 and UPR XBP1 act 0.
For N/C(=N\OC(=O)c1ccc(F)cc1)c1ccc(Br)cc1 the results were Apaf1 inhib 5, CHOP UPR activ 5, Mdm2-MdmX inh 51*, UBC13 polyUb -9, UPR XBP1 act 3 and Mdm2 MdmX conf -11.
COc1ccc2cnn(CCOc3cc(C)ccc3C(C)C)c(=O)c2c1OC was read as Apaf1 inhib 8, CHOP UPR activ 1, Mdm2-MdmX inh -1, UBC13 polyUb -3 and UPR XBP1 act -1.
For CCCCCC(=O)Nc1ccc(N2CCOCC2)c(S(=O)(=O)Nc2ccc(OC)cc2)c1 the results were Apaf1 inhib 8, CHOP UPR activ 3, Mdm2-MdmX inh 15, UBC13 polyUb 0 and UPR XBP1 act -3.
Screening O=[N+]([O-])c1ccc(Sc2cccc3cccnc23)c2cccnc12 returned Apaf1 inhib 1, CHOP UPR activ -1, Mdm2-MdmX inh 65*, UBC13 polyUb -4, UPR XBP1 act 7, Mdm2 MdmX conf 56* and FLuc counter 50*.
`CN(C)CCCNC(=O)c1ccc(Cl)c(S(=O)(=O)N(C)c2ccccc2)c1` gave Apaf1 inhib -6, CHOP UPR activ -1, Mdm2-MdmX inh 11, UBC13 polyUb 9 and UPR XBP1 act -5.
Screening CN1C(=O)C(O)(CC(=O)/C=C\c2ccc3c(c2)OCO3)c2ccccc21 (stereo unspecified) returned Apaf1 inhib 2, CHOP UPR activ -1, Mdm2-MdmX inh 55*, UBC13 polyUb -8, UPR XBP1 act -2 and Mdm2 MdmX conf -2.
Cc1sc2nc(-c3ccccn3)[nH]c(=O)c2c1-c1ccccc1 was read as Apaf1 inhib 3, CHOP UPR activ 20, Mdm2-MdmX inh 57*, UBC13 polyUb -13, UPR XBP1 act 26 and Mdm2 MdmX conf 31.
For Cc1cccc(C(=O)CC(=O)c2cc(Cl)ccc2O)c1 the results were Apaf1 inhib 12, CHOP UPR activ 13, Mdm2-MdmX inh 62*, UBC13 polyUb -5, UPR XBP1 act 5, Mdm2 MdmX conf 58* and FLuc counter 39*.
COc1ccc(CC2(CO)COc3ccccc3C2=O)cc1 (stereo unspecified) was read as Apaf1 inhib -3, CHOP UPR activ 1, Mdm2-MdmX inh 51*, UBC13 polyUb -4, UPR XBP1 act -3, Mdm2 MdmX conf 39 and FLuc counter 85*.
For Cc1ccc(C)c(Cn2c(C)nc3c(sc(=S)n3-c3ccccc3)c2=O)c1 the results were Apaf1 inhib 2, CHOP UPR activ 2, Mdm2-MdmX inh 60*, UBC13 polyUb -11, UPR XBP1 act 0 and Mdm2 MdmX conf 19.
For Cc1ccccc1C1C(C#N)=C2NC(=O)c3c(sc4c3CCCCC4)N2C2=C1C(=O)CC(C)(C)C2 (stereo unspecified) the results were Apaf1 inhib 38, CHOP UPR activ 18, Mdm2-MdmX inh 82*, UBC13 polyUb -25, UPR XBP1 act 4, Mdm2 MdmX conf 63* and FLuc counter 38*.
For O=C(NC1CCCc2c1cnn2-c1ccccc1F)c1ccccn1 (stereo unspecified) the results were Apaf1 inhib 8, CHOP UPR activ 0, Mdm2-MdmX inh 86*, UBC13 polyUb -6, UPR XBP1 act -5, Mdm2 MdmX conf 72* and FLuc counter 29.
Screening CC(=O)Nc1ccc(C(=O)c2ccccc2)cc1 returned Apaf1 inhib -24, CHOP UPR activ -1, Mdm2-MdmX inh 21, UBC13 polyUb 3 and UPR XBP1 act 0.
`CC(=O)Nc1c2c3c(cccc3n(C)c1=O)C(=O)c1ccccc1-2` gave Apaf1 inhib 8, CHOP UPR activ -3, Mdm2-MdmX inh 16, UBC13 polyUb 3 and UPR XBP1 act -5.
For COc1ccc(N2CCN(C(=O)c3ccc(CS(=O)Cc4ccc(C)cc4)o3)CC2)cc1 (stereo unspecified) the results were Apaf1 inhib 4, CHOP UPR activ 0, Mdm2-MdmX inh 10, UBC13 polyUb 2 and UPR XBP1 act -10.
For CCCOc1ccc2c(c1)C(=NN=C(N)N)c1cc(OCCC)ccc1-2 the results were Apaf1 inhib 26, CHOP UPR activ 10, Mdm2-MdmX inh 96*, UBC13 polyUb 45, UPR XBP1 act 20 and Mdm2 MdmX conf 34.
Screening COCCn1c(SCC(=O)Nc2ccc(F)cc2F)nc2c([nH]c3ccccc32)c1=O returned Apaf1 inhib -9, CHOP UPR activ 1, Mdm2-MdmX inh 55*, UBC13 polyUb -6, UPR XBP1 act -2, Mdm2 MdmX conf 53* and FLuc counter 14.
Screening CCOC(=O)/C(C#N)=C\c1cc(C)n(-c2ccccc2)c1C returned Apaf1 inhib 16, CHOP UPR activ 1, Mdm2-MdmX inh 56*, UBC13 polyUb 5, UPR XBP1 act -3, Mdm2 MdmX conf 79* and FLuc counter 155*.
`Cc1c(C(=O)OCC2CCCO2)[nH]c2c1C(=O)CC(c1ccco1)C2` (stereo unspecified) gave Apaf1 inhib 11, CHOP UPR activ -2, Mdm2-MdmX inh 38, UBC13 polyUb -5 and UPR XBP1 act 2.
`CC(NC(=O)CN1C(=O)NC(Cc2ccccc2)(Cc2ccccc2)C1=O)C12CC3CC(CC(C3)C1)C2` (stereo unspecified) gave Apaf1 inhib 18, CHOP UPR activ -1, Mdm2-MdmX inh 77*, UBC13 polyUb 4, UPR XBP1 act -1, Mdm2 MdmX conf 45* and FLuc counter 65*.
COc1ccc(C(=O)c2coc(-c3ccccc3C(=O)O)c2C(=O)O)cc1 was read as Apaf1 inhib -11, CHOP UPR activ 1, Mdm2-MdmX inh -5, UBC13 polyUb 8 and UPR XBP1 act 1.

Screens: PubChem BioAssay, Sanford-Burnham Center for Chemical Genomics
